Data from PubChem BioAssay AID624467 (The Scripps Research Institute Molecular Screening Center, 2012).
Screen size: about 360,000 compounds; about 3,600 (1%) were called active. For the sample, actives were picked, then their nearest neighbours and some compounds at random. Values without a mark were called inactive.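 The calls were made as follows: active = activation above the mean activation of all test compounds in the run plus 3 SD (cut at about 38% in these data); inactive = the rest.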

Each compound was assayed against Trace amine-associated receptor 1 (Homo sapiens) (UniProt Q96RJ0) (assay: human TAAR1 agonists, primary screen, Fluo-8 calcium fluorescence, CHO RD-HGA16 cells (AID 624467)). Conditions: CHO RD-HGA16 TAAR1, Fluo-8 calcium fluorescence; at 3 µM; stronger effect = higher value; vehicle wells 0%, saturating PEA agonist 100%.
Sequence of Trace amine-associated receptor 1 (Homo sapiens) (Q96RJ0 whole entry, looked up): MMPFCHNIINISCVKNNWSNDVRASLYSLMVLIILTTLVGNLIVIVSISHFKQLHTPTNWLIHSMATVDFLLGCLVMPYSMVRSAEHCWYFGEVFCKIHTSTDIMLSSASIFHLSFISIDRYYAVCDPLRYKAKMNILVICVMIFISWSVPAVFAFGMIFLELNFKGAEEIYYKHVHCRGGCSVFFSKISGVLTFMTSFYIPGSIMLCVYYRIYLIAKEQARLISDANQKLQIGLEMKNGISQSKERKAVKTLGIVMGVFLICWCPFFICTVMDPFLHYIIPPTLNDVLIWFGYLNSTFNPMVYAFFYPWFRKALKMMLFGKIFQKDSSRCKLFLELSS
Summary of the method: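 System: CHO RD-HGA16 cells carrying human TAAR1 plus Gα16; Incubation: 17-24 h seeding, 75 min 37 °C dye, 30 min RT; Measured by: Fluo-8 fluorescence, 5 s baseline then 140 s kinetic read; Control set: DMSO and PEA EC100; Replication: single well for each compound.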

| Compound | activation |
| --- | --- |
| C=CCNC(=O)c1sc(SC)cc1-c1ccc(Cl)cc1 | 4.3% |
| NC(c1ccccc1)c1csc(NC(=O)Nc2cccc(C(F)(F)F)c2)n1 (stereo unspecified) | 57% (active) |
| O=C(CSc1nc(-c2ccco2)cc(C(F)(F)F)n1)N1CCc2ccccc2C1 | 19.4% |
| COC(=O)c1ccccc1NC(=O)CN(Cc1ccc(Cl)cc1)S(C)(=O)=O | 8.09% |
| CCN1C(=O)N[C@@H]2C[C@H](C(=O)N3CCCC3)[C@H](C)[C@H](c3ccccc3)C[C@@H]21 | 0.86% |
| CCCc1c(-c2ccccc2F)ncn1Cc1ccccc1OC | 5.04% |
| OC[C@H]1O[C@@H](c2nc(-c3nc(-c4ccc(F)cc4)no3)cs2)[C@H](O)[C@@H](O)[C@H]1O | 0.88% |
| CN(c1cccc(NC(=O)Nc2ccc(Cl)cc2)c1)S(C)(=O)=O | 46.9% (active) |
| CN1CCCc2nc(-c3ccccc3)ccc21 | 1.31% |
| Cc1nc(NC(=O)C(C)(C)C)sc1[N+](=O)[O-] | 1.6% |
| CCCCOC(=O)CCCc1ccc([N+](=O)[O-])cc1[N+](=O)[O-] | -2.61% |
| COc1ccc(CNS(=O)(=O)c2cc(Br)ccc2Br)cc1 | 3.49% |
| C=CCNC(=S)N1CCc2[nH]c3ccccc3c2C1 | 6.5% |
| Cc1cccc(N2CCN(C(=O)c3cnn4c(C(F)F)cc(-c5ccccc5)nc34)CC2)c1C | -0.23% |
| COc1cccc(CN(C)C(=O)CC[C@H]2O[C@@H](n3cnc4c(NC(=O)c5ccccc5)ncnc43)[C@H](O)[C@@H]2O)c1 | 0.18% |
| CC(Oc1ccc(Cl)cc1)C(=O)Nc1ncccn1 (stereo unspecified) | -0.09% |
| COc1ccc(NC(=O)c2sc(N3CCOCC3)nc2-c2ccccc2)c(OC)c1 | -1.31% |
| Cc1ccc(C)c(-n2nnnc2SCC(=O)c2c(N)n(C)c(=O)n(C)c2=O)c1 | 2.95% |
| CCCc1cc(C(=O)Nc2ccc(C(=O)OC)cc2)cs1 | 42.9% (active) |
| O=c1cnnc(Nc2ccccc2F)[nH]1 | 19.6% |
| CSc1ccc(CCNC(=O)CS(=O)(=O)Cc2nc(-c3ccccc3F)oc2C)cc1 | 2.41% |
| Cc1nn2c3cc(N4CCOCC4)ccc3nc2c2ccccc12 | 2.7% |

| Compound | activation |
| --- | --- |
| Cc1sc(NC(=O)C2C3CCC(O3)C2C(=O)O)c(C(=O)OC(C)C)c1-c1ccc(Cl)cc1 (stereo unspecified) | 38.3% (active) |
| O=C(CCNC(=O)Cn1ccc2ccccc2c1=O)NCCC1=CCCCC1 | 1.79% |
| Cc1cc(C)n(CCNS(=O)(=O)c2ccc(Cl)cc2)n1 | 2.21% |
| CC(=O)Nc1ccccc1Sc1ccc2c3c(cccc13)C(=O)N(c1ccc(C)cc1)C2=O | 47.3% (active) |
| NS(=O)(=O)c1ccc(NC(=S)N2CCCC2)cc1 | 0.52% |
| Cn1c(=O)c(=O)n(C)c2cc(S(=O)(=O)NCCc3ccccc3)ccc21 | 82.3% (active) |
| CCc1ccccc1S(=O)(=O)Cc1ccc(C(=O)NCCc2ccccc2)o1 | 50.3% (active) |
| Cc1ccc(NC(=O)CN(C)C(=O)c2ccc(Cl)c(S(=O)(=O)NCc3ccco3)c2)cc1 | 1.71% |
| CCc1cc(=O)oc2c(C)c(OCC(=O)NCCN3CCOCC3)ccc12 | 2.36% |
| COc1ccc(C(CNC(=O)c2ccc(NS(=O)(=O)c3ccc(F)c(C)c3)cc2)N(C)C)cc1 (stereo unspecified) | 3.7% |
| CCOc1ccccc1NC(=S)NC(=O)CCc1ccccc1 | -1.05% |
| CC(=O)c1ccc(N2CCN(C(=O)c3ccc(Cl)c(S(=O)(=O)NC4CC4)c3)CC2)c(F)c1 | 5.24% |
| CCOc1ccc(Br)cc1S(=O)(=O)N1CCC(C(=O)O)CC1 | -0.19% |
| COc1ccc(-n2cc(CNC3CCOCC3)c(-c3cccc(F)c3)n2)cc1 | 7.84% |
| COC1=CCC2([N+](=O)[O-])CN(CC(=O)O)CC1([N+](=O)[O-])C2 (stereo unspecified) | 1.51% |
| COc1cc(OC)cc(C(=O)NCC(=O)OCC(=O)NC(C)CCc2ccccc2)c1 (stereo unspecified) | 4.34% |
| Cc1cccc(N(C(=O)c2ccc(CN3CCOCC3)o2)C(C(=O)NC2CCCCC2)c2ccc(F)cc2)c1 (stereo unspecified) | 0.09% |
| Cc1onc(-c2ccccc2)c1C(=O)N1CCN(S(=O)(=O)c2ccccc2C(F)(F)F)CC1 | 0.73% |
| Cc1ccccc1NC(=O)Cc1nc(COC(=O)c2ccc(C(F)(F)F)cc2)cs1 | 6.08% |
| COc1ccc(CC(N)c2csc(NC(=O)NC(c3ccccc3)c3ccccc3)n2)cc1 (stereo unspecified) | 21.8% |
| CCCc1nc2c(c(=O)c3ccccc3n2C)c(=O)n1C1CCCCCC1 | 46.7% (active) |
| O=C(CCC1CCCN(Cc2ccc(O)c(Cl)c2)C1)NCc1ccccc1F (stereo unspecified) | 5.41% |

| Compound | activation |
| --- | --- |
| Cc1cccc(CCNS(=O)(=O)c2ccc3c(c2)NC(=O)CO3)c1 | 5.47% |
| Cc1nnc(NC(=O)Nc2ccc(Cl)c(Cl)c2)s1 | 42% (active) |
| NC(=O)C1CCN(C(=O)c2cn(-c3ccccc3)nc2-c2cccnc2)CC1 | 1.55% |
| O=C(N/N=C/c1cc(Cl)cc([N+](=O)[O-])c1O)C(O)(c1ccccc1)c1ccccc1 | 42.4% (active) |
| NC(=O)C1=C[C@@H](c2csc3ccccc23)C[C@@H](OCc2ccc(CO)cc2)O1 | 22.2% |
| Nc1ncnc2c1ncn2[C@@H]1O[C@H](C(=O)N[C@@H](CCc2ccccc2)C(=O)N2CCCN(Cc3cccs3)CC2)[C@@H](O)[C@H]1O | -0.59% |
| CN(c1ccccc1)S(=O)(=O)c1ccc(C(=O)NCc2cccnc2)cc1 | 3.27% |
| O=S1(=O)c2c(cccc2N2CCCC2)O[C@H](COCc2ccccc2)CN1C1CC1 | 0.87% |
| O=C(NCc1ccccc1)[C@H]1CCCN1C(=O)[C@H]1CCCN1C(=O)N1CCOCC1 | 1.52% |
| COc1ccc(C2c3ccc(O)cc3Oc3ncn(CCCO)c(=N)c32)cc1OC (stereo unspecified) | 0.73% |
| COCCN1C(=O)N(c2ccc(Cl)cc2)C(=O)C1CC(=O)Nc1cc(OC)cc(OC)c1 (stereo unspecified) | 18.5% |
| O=S(=O)(Nc1cc(S(=O)(=O)N2CCOCC2)ccc1N1CCCC1)c1cccs1 | -2.22% |
| COC(=O)C1=C(C)N(Cc2ccccc2C(F)(F)F)C(=NCc2ccc(C(F)(F)F)cc2)NC1c1ccc(F)cc1 (stereo unspecified) | 0.73% |
| C=CC[C@]12C[C@@]3(O[C@H](c4ccc(C(F)(F)F)cc4)N=C3C[C@H](c3ccc(OC)cc3)[C@H]1C)N(C1CCN(Cc3ccccc3)CC1)C2=O | 0.44% |
| O=c1[nH]c(-c2ccccc2)cn1C1CCN(Cc2ccc(-c3nc4ccc(F)cc4nc3-c3ccccc3)cc2)CC1 | 2.82% |
| Nc1cc(OC(=O)c2ccccc2Br)nn1S(=O)(=O)c1ccccc1 | 78% (active) |
| c1ccc2c(CCN3CCNC[C@H]3Cc3cccc4ccccc34)cccc2c1 | 33.5% |
| COC(=O)Nc1nc2ccc(C(=O)C3CC3)cc2[nH]1 | 0.33% |
| CN(O)C(=S)c1ccccc1 | 4.65% |
| Cc1cc(N2CCOCC2)nc2ccc(NC(=S)N3CCN(Cc4ccccc4)CC3)cc12 | 7.44% |
| S=C(Nc1ccc(Br)cc1Cl)NC1CCN(Cc2ccccc2)CC1 | 18% |
| CN(CCO)C(=O)c1nc[nH]c1C(=O)N(C)Cc1ccccc1 | 0.95% |

| Compound | activation |
| --- | --- |
| CN(c1cccc(NC(=O)c2ccc(CN3CCc4ccccc4C3)cc2)c1)S(C)(=O)=O | 7.79% |
| Cc1ccccc1N/C(SCc1ccc(Cl)cc1)=C(/C#N)C(N)=O | 6.27% |
| CSc1ccc(NC(=O)N2CC(C)OC(C)C2)cc1 (stereo unspecified) | 6.32% |
| Cc1ccc2cc(C)c(N3CCN(c4ccc(F)cc4)CC3)nc2c1 | 1.28% |
| O=C(CN1CCc2ccccc21)NC(c1ccccc1)c1ccccc1 | -0.06% |
| COc1ccc(/C(N)=N/OC(=O)CCCc2ccccc2)cc1 | 5.81% |
| O=C(Nc1ccncc1)Nc1ccc(F)cc1 | 78.9% (active) |
| CC(Oc1ccc2ccccc2c1)C(=O)NNC(=S)NC(=O)c1ccco1 (stereo unspecified) | 98.9% (active) |
| CCCCCc1c(Cc2ccccc2)ncn1CCc1ccccc1OC | 62.8% (active) |
| COc1ccc(-c2c(C#Cc3ccccc3)c3ccccc3n2C)cc1 | 1.86% |
| COc1ccc(N(C)C(=O)C2CCN(S(=O)(=O)c3cccc4nsnc34)CC2)cc1 | 2.99% |
| Cc1ccc2c(c1)C(O)(CC(=O)c1cccnc1)C(=O)N2 (stereo unspecified) | 0.5% |
| COCCNC(=S)N(C)[C@H]1C[C@H]2c3[nH]c4ccccc4c3CCN2C[C@H]1[C@H](C)O | 3.21% |
| CCCn1c(O)c(CN2CCCC(C)C2)c(C)c(C#N)c1=O (stereo unspecified) | 96.4% (active) |
| N#Cc1cccc(C(=O)NCC2CCN(C(=O)C(=O)c3cc4ccccc4o3)CC2)c1 | 2.73% |
| COC(=O)N1Cc2ccnnc2CC1c1ccccc1Br (stereo unspecified) | 0.4% |
| CC(C)(C)OC(=O)N1CCN(C(=O)c2[nH]c(C(F)(F)F)nc2-c2ccccc2)CC1 | 1.1% |
| S=C(NCCCc1cnc[nH]1)NCCCN(Cc1ccc(Cl)c(Cl)c1)c1ccc(Br)cn1 | 44.3% (active) |
| CCCc1cc(C(=O)Nc2ccc(Cl)cn2)cs1 | 0.75% |
| NS(=O)(=O)c1ccc(NC(=S)Nc2ccc(Br)c(Cl)c2)cc1 | 42.6% (active) |
